Experimental data published in ChEMBL document CHEMBL1148785, “Second generation tetrahydroquinoline-based protein farnesyltransferase inhibitors as antimalarials” (J Med Chem, 2007).

Experiments:
[1] = Inhibition of Plasmodium falciparum protein farnesyltransferase by scintillation proximity assay
Plasmodium falciparum [2] = test: Antimalarial activity against Plasmodium falciparum 3D7; assay type: functional; settings: read-out: ED50 (the source's name)
In short: (§1)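 Asynchronous culture in type A+ erythrocytes at 0.5% parasitemia and 0.5% hematocrit, grown in RPMI-1640 with 20% heat-inactivated human A+ plasma. Compound was serially diluted from a top final 5 µM, with DMSO vehicle as 100% growth. Plates ran 48 h at 37 °C under 5% CO2/5% O2/90% N2, then [3H]-hypoxanthine (0.3 µCi) for 24 h. Filter-harvested counts were corrected for the uninfected-RBC background. ED50 by linear regression; duplicates averaged.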

Plasmodium falciparum [3] = test: Antimalarial activity against Plasmodium falciparum K1; assay type: functional; settings: read-out: ED50 (the source's name); in short: as §1
Plasmodium falciparum [4] = test: Inhibition of Plasmodium falciparum protein farnesyltransferase at 50 nM by scintillation proximity assay
Plasmodium falciparum [5] = test: Inhibition of Plasmodium falciparum protein farnesyltransferase at 5 nM by scintillation proximity assay
Plasmodium falciparum [6] = test: Inhibition of Plasmodium falciparum protein farnesyltransferase at 0.5 nM by scintillation proximity assay

Row | SMILES | IC50 [1] | EC50 (Plasmodium falciparum [2]) | EC50 (Plasmodium falciparum [3]) | EC50 (Plasmodium falciparum [2]; Plasmodium falciparum, 3D7) | EC50 (Plasmodium falciparum [3]; Plasmodium falciparum, K1) | inhibition (Plasmodium falciparum [4]) | inhibition (Plasmodium falciparum [5]) | inhibition (Plasmodium falciparum [6])
1 | COC(=O)N1CCC(CN(C2Cc3cc(C#N)ccc3N(Cc3cncn3C)C2)S(=O)(=O)c2ccccn2)CC1 (stereo unspecified) [listing 1 of 3 here] | 0.29 nM | 11 nM | 13 nM |  |  |  |  | 
2 | Cn1cncc1CN1CC(N(CC(=O)OC(C)(C)C)C(=O)c2ccccc2)Cc2cc(C#N)ccc21 (stereo unspecified) | > 50 nM |  |  | > 5000 nM | > 5000 nM |  |  | 
3 | Cn1cncc1CN1CC(N(CC(=O)NC(C)(C)C)S(=O)(=O)c2c[nH]cn2)Cc2cc(C#N)ccc21 (stereo unspecified) | 800 nM |  |  | > 5000 nM | > 5000 nM | 15% | 14% | 10%
4 | CCC(=O)N1CCC(CN(C2Cc3cc(C#N)ccc3N(Cc3cncn3C)C2)S(=O)(=O)c2ccccn2)CC1 (stereo unspecified) | 0.8 nM |  |  | 16 nM | 25 nM | 99% | 20% | 82%
5 | Cc1cc(C(=O)N(CC(=O)OC(C)(C)C)C2Cc3cc(C#N)ccc3N(Cc3cncn3C)C2)no1 (stereo unspecified) | > 50 nM |  |  | > 5000 nM | > 5000 nM |  |  | 
6 | COC(=O)N1CCC(CN(C2Cc3cc(C#N)ccc3N(Cc3cncn3C)C2)S(=O)(=O)c2ccccn2)CC1 (stereo unspecified) [listing 2 of 3 here] | 0.58 nM | 16 nM | 15 nM |  |  |  |  | 
7 | Cn1cncc1CN1CC(N(CC2CCN(C(=O)CC(F)(F)F)CC2)S(=O)(=O)c2ccccn2)Cc2cc(C#N)ccc21 (stereo unspecified) | 2 nM |  |  | 43 nM | 55 nM | 98% | 30% | 77%
8 | Cn1cncc1CN1CC(N(CC2CCN(C(=O)C(C)(C)C)CC2)S(=O)(=O)c2ccccn2)Cc2cc(C#N)ccc21 (stereo unspecified) | 1.2 nM |  |  | 48 nM | 75 nM | 99% | 17% | 76%
9 | Cn1cncc1CN1CC(N(CC(=O)NC(C)(C)C)S(=O)(=O)c2ccc(F)cc2)Cc2cc(C#N)ccc21 (stereo unspecified) | 42 nM |  |  | > 5000 nM | 5000 nM | 71% | 33% | 30%
10 | CC(=O)N1CCC(CN(C2Cc3cc(C#N)ccc3N(Cc3cncn3C)C2)S(=O)(=O)c2ccccn2)CC1 (stereo unspecified) | 2.4 nM |  |  | 37 nM | 95 nM | 94% | 29% | 65%
11 | COC(=O)N1CCC(CN(C2Cc3cc(C#N)ccc3N(Cc3cncn3C)C2)S(=O)(=O)c2ccccn2)CC1 (stereo unspecified) [listing 3 of 3 here] | 2.7 nM | 95 nM | 75 nM |  |  |  |  | 
12 | CCOC(=O)N1CCC(CN(C2Cc3cc(C#N)ccc3N(Cc3cncn3C)C2)S(=O)(=O)c2cn(C)cn2)CC1 (stereo unspecified) |  |  |  | 14 nM | 7 nM | 98% | 96% | 49%
13 | Cn1cnc(S(=O)(=O)N(CCCCCC(N)=O)C2Cc3cc(C#N)ccc3N(Cc3cncn3C)C2)c1 (stereo unspecified) |  |  |  | 150 nM | 73 nM | 98% | 87% | 31%
14 | COC(=O)N1CCC(CN(C2Cc3cc(C#N)ccc3N(Cc3cncn3C)C2)S(=O)(=O)C2CC2)CC1 (stereo unspecified) |  |  |  | > 5000 nM | 3950 nM | 37% | 3% | 0%
15 | Cn1cnc(S(=O)(=O)N(CCN2CCCCC2)C2Cc3cc(C#N)ccc3N(Cc3cncn3C)C2)c1 (stereo unspecified) |  |  |  | 200 nM | 300 nM | 93% | 62% | 9%
16 | COC(=O)N1CCC(CN(C2Cc3cc(C#N)ccc3N(Cc3cncn3C)C2)S(=O)(=O)CS(C)(=O)=O)CC1 (stereo unspecified) |  |  |  | > 5000 nM | > 5000 nM | 15% | 0% | 0%
17 | CC(=O)Nc1nc(C)c(S(=O)(=O)N(CC(=O)NC(C)(C)C)C2Cc3cc(C#N)ccc3N(Cc3cncn3C)C2)s1 (stereo unspecified) |  |  |  | > 5000 nM | > 5000 nM | 11% | 2% | 5%
18 | CCCS(=O)(=O)N(CC1CCN(C(=O)OC)CC1)C1Cc2cc(C#N)ccc2N(Cc2cncn2C)C1 (stereo unspecified) |  |  |  | 1100 nM | 1800 nM | 55% | 22% | 1%
19 | CC(C)COC(=O)N1CCC(CN(C2Cc3cc(C#N)ccc3N(Cc3cncn3C)C2)S(=O)(=O)c2cn(C)cn2)CC1 (stereo unspecified) |  |  |  | 10 nM | 5.5 nM | 98% | 90% | 24%
20 | COC(=O)N1CCC(CN(C2Cc3cc(C#N)ccc3N(Cc3cncn3C)C2)S(=O)(=O)c2ccc3oc(=O)ccc3c2)CC1 (stereo unspecified) |  |  |  | > 5000 nM | > 5000 nM | 68% | 21% | 2%
21 | COC(=O)NCCN(C1Cc2cc(C#N)ccc2N(Cc2cncn2C)C1)S(=O)(=O)c1ccccn1 (stereo unspecified) |  |  |  | 510 nM | 400 nM | 90% | 47% | 14%

Row | SMILES | IC50 [1] | EC50 (Plasmodium falciparum [2]) | EC50 (Plasmodium falciparum [3]) | EC50 (Plasmodium falciparum [2]; Plasmodium falciparum, 3D7) | EC50 (Plasmodium falciparum [3]; Plasmodium falciparum, K1) | inhibition (Plasmodium falciparum [4]) | inhibition (Plasmodium falciparum [5]) | inhibition (Plasmodium falciparum [6])
22 | Cn1cnc(CN2CC(N(CC(=O)NC(C)(C)C)S(=O)(=O)c3cn(C)cn3)Cc3cc(-c4ccccc4)ccc32)c1 (stereo unspecified) |  |  |  | 381 nM | 395 nM | 97% | 73% | 23%
23 | CN(C)S(=O)(=O)N(Cc1ccccc1F)C1Cc2cc(C#N)ccc2N(Cc2cncn2C)C1 (stereo unspecified) |  |  |  | 360 nM | 3600 nM | 62% | 10% | 8%
24 | Cn1cnc(CN2CC(N(Cc3ccc(S(C)(=O)=O)cc3)S(=O)(=O)c3cn(C)cn3)Cc3cc(-c4ccccc4)ccc32)c1 (stereo unspecified) |  |  |  | 270 nM | 450 nM | 98% | 84% | 32%
25 | Cc1oncc1S(=O)(=O)N(CC(=O)NC(C)(C)C)C1Cc2cc(C#N)ccc2N(Cc2cncn2C)C1 (stereo unspecified) |  |  |  | > 5000 nM | > 5000 nM | 3% | 0% | 0%
26 | Cn1cncc1CN1CC(N(Cc2ccccc2F)S(=O)(=O)c2ccccn2)Cc2cc(C#N)ccc21 (stereo unspecified) |  |  |  | 230 nM | 1250 nM | 100% | 82% | 19%
27 | Cc1c(S(=O)(=O)N(Cc2ccc(S(C)(=O)=O)cc2)C2Cc3cc(C#N)ccc3N(Cc3cncn3C)C2)ncn1C (stereo unspecified) |  |  |  | 320 nM | 450 nM | 92% | 70% | 23%
28 | Cn1cnc(S(=O)(=O)N(Cc2ccsc2)C2Cc3cc(C#N)ccc3N(Cc3cncn3C)C2)c1 (stereo unspecified) | 0.4 nM |  |  | 12 nM | 2 nM | 99% |  | 
29 | Cn1cnc(S(=O)(=O)N(CCc2ccsc2)C2Cc3cc(C#N)ccc3N(Cc3cncn3C)C2)c1 (stereo unspecified) |  |  |  | 6.2 nM | 4.2 nM | 100% | 100% | 86%
30 | Cn1cncc1CN1CC(N(Cc2ccccc2F)S(C)(=O)=O)Cc2cc(C#N)ccc21 (stereo unspecified) |  |  |  | 600 nM | > 5000 nM | 51% | 7% | 0%
31 | Cn1cncc1CN1CC(N(CC2CCN(S(=O)(=O)c3ccccc3)CC2)S(=O)(=O)c2ccccn2)Cc2cc(C#N)ccc21 (stereo unspecified) |  |  |  | 275 nM | 280 nM | 96% | 7% | 67%
32 | Cn1cnc(S(=O)(=O)N(CCCCC(=O)NCCN)C2Cc3cc(C#N)ccc3N(Cc3cncn3C)C2)c1 (stereo unspecified) | 0.9 nM |  |  | 250 nM | 130 nM |  |  | 
33 | CCN(CCCCN(C1Cc2cc(C#N)ccc2N(Cc2cncn2C)C1)S(=O)(=O)c1ccccn1)C(=O)OC(C)(C)C (stereo unspecified) |  |  |  | 1250 nM | 2600 nM | 92% | 52% | 6%
34 | Cn1cnc(CN2CC(NS(=O)(=O)c3ccccn3)Cc3cc(-c4ccccc4)ccc32)c1 (stereo unspecified) |  |  |  | > 5000 nM | > 5000 nM | 19% | 14% | 11%
35 | Cn1cnc(C(=O)N(CC(=O)OC(C)(C)C)C2Cc3cc(C#N)ccc3N(Cc3cncn3C)C2)c1 (stereo unspecified) | > 50 nM |  |  | > 5000 nM | > 5000 nM |  |  | 
36 | Cn1cnc(S(=O)(=O)N(Cc2ccc(C(F)(F)F)o2)C2Cc3cc(C#N)ccc3N(Cc3cncn3C)C2)c1 (stereo unspecified) |  |  |  | 78 nM | 75 nM | 97% | 96% | 54%
37 | CN(C)CCN(C1Cc2cc(C#N)ccc2N(Cc2cncn2C)C1)S(=O)(=O)c1cn(C)cn1 (stereo unspecified) |  |  |  | 2700 nM | 3100 nM | 64% | 15% | 0%
38 | Cn1cncc1CN1CC(N(CCNC(=O)OC(C)(C)C)S(=O)(=O)c2ccccn2)Cc2cc(C#N)ccc21 (stereo unspecified) |  |  |  | 230 nM | 240 nM | 91% | 48% | 9%
39 | CSCCC(=O)N(Cc1ccccc1F)C1Cc2cc(C#N)ccc2N(Cc2cncn2C)C1 (stereo unspecified) |  |  |  | 270 nM | 450 nM | 52% | 9% | 0%
40 | COC(=O)N1CCC(CN(C2Cc3cc(C#N)ccc3N(Cc3cncn3C)C2)S(=O)(=O)c2cccc(F)c2)CC1 (stereo unspecified) |  |  |  | 90 nM | 150 nM | 93% | 86% | 39%
41 | CCS(=O)(=O)N(CC1CCN(C(=O)OC)CC1)C1Cc2cc(C#N)ccc2N(Cc2cncn2C)C1 (stereo unspecified) |  |  |  | 4100 nM | > 5000 nM | 44% | 0% | 0%
42 | COC(=O)c1ccsc1S(=O)(=O)N(CC1CCN(C(=O)OC)CC1)C1Cc2cc(C#N)ccc2N(Cc2cncn2C)C1 (stereo unspecified) |  |  |  | 2300 nM | 1900 nM | 92% | 61% | 10%
